The source made the active and inactive calls. The rule behind the calls is not given here.
Legend:
INS1 [1] = assay: Protection against tunicamycin induced endoplasmic reticulum stress in rat INS-1 cells assessed as increase in cell viability after 3 days by CellTiter-Glo assay; type: functional, cell-based; details: INS1, 72 h
Summary of the method: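 INS-1 cells at 3×10^3/well (384-well) co-treated with Tm 0.1 µg/mL and compound for 72 h; CellTiter-Glo ATP luminescence. Activity is % rescue, with Tm alone = 0% and DMSO without Tm = 100%. EC50 from ten 2-fold serial dilutions by curve fit; triplicate.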

INS1 [2] = assay: Protection against tunicamycin induced endoplasmic reticulum stress in rat INS-1 cells assessed as increase in cell viability at 5 uM after 72 hrs by CellTiter-Glo assay; type: functional, cell-based
INS1 [3] = assay: Reversal of tunicamycin induced caspase-3 cleavage in rat INS-1 cells at 20 uM after 2 to 24 hrs by Western blot analysis; type: functional, cell-based
Summary of the method: (§1)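 Western blots of INS-1 cells (8×10^5/60-mm dish) treated with Tm 0.1 µg/mL ± compound 20 µM or DMSO for the indicated times. Lysates with EDTA and phosphatase inhibitors; 20 µg protein on 7% SDS-PAGE, PVDF. Primary antibodies at 1:1000 against ATF4, CHOP, cleaved caspase 3 or PARP; α-tubulin loading control; HRP secondaries. Representative of 3 experiments.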

INS1 [4] = assay: Protection against tunicamycin induced endoplasmic reticulum stress in rat INS-1 cells assessed as increase in cell viability at 20 uM after 24 hrs by live-cell phase-contrast image analysis; type: functional, cell-based
Summary of the method: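 INS-1 cells treated with or without Tm 0.1 µg/mL in the presence of compound 20 µM or DMSO for 24 h; live-cell phase-contrast images acquired at 10× magnification.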

INS1 [5] = assay: Suppression of tunicamycin impaired glucose-stimulated insulin secretion in rat INS-1 cells at 10 to 20 uM preincubated for 24 hrs followed by 25 mM glucose addition for 1 hr by ELISA; type: functional, cell-based
Summary of the method: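 INS-1 cells in 96-well plates given Tm 0.1 µg/mL plus compound for 24 h, preincubated 1 h in KRBH (pH 7.4, 2% BSA) with 2.5 mM glucose, then 1 h in 2.5 or 25 mM glucose. Secreted insulin by ELISA, corrected for total protein (Bradford); 2.5 mM glucose without Tm set to 1.0.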

Rattus norvegicus = organism: Rattus norvegicus; assay: Inhibition of IRE1alpha in rat INS-1 cells assessed as suppression of tunicamycin induced spliced XBP1 mRNA levels at 20 uM after 4 to 24 hrs in by qRT-PCR method; type: cell-based
Summary of the method: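 Spliced XBP1 mRNA in INS-1 cells (4×10^5/well, 6-well plates) measured by qRT-PCR with splicing-specific primers after Tm 0.1 µg/mL ± compound 20 µM or DMSO for the indicated times. Expressed as fold-increase over untreated control; 3 replicate wells, representative of 3 experiments, SD.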

[6] = molecular target: T1, Eukaryotic translation initiation factor 2-alpha kinase 3 (Rattus norvegicus) (UniProt Q9Z1Z1); assay: Inhibition of PERK pathway in rat INS-1 cells assessed as reduction in tunicamycin induced ATF4 mRNA levels at 20 uM after 2 to 24 hrs by qRT-PCR method; type: cell-based
T1 sequence (whole entry): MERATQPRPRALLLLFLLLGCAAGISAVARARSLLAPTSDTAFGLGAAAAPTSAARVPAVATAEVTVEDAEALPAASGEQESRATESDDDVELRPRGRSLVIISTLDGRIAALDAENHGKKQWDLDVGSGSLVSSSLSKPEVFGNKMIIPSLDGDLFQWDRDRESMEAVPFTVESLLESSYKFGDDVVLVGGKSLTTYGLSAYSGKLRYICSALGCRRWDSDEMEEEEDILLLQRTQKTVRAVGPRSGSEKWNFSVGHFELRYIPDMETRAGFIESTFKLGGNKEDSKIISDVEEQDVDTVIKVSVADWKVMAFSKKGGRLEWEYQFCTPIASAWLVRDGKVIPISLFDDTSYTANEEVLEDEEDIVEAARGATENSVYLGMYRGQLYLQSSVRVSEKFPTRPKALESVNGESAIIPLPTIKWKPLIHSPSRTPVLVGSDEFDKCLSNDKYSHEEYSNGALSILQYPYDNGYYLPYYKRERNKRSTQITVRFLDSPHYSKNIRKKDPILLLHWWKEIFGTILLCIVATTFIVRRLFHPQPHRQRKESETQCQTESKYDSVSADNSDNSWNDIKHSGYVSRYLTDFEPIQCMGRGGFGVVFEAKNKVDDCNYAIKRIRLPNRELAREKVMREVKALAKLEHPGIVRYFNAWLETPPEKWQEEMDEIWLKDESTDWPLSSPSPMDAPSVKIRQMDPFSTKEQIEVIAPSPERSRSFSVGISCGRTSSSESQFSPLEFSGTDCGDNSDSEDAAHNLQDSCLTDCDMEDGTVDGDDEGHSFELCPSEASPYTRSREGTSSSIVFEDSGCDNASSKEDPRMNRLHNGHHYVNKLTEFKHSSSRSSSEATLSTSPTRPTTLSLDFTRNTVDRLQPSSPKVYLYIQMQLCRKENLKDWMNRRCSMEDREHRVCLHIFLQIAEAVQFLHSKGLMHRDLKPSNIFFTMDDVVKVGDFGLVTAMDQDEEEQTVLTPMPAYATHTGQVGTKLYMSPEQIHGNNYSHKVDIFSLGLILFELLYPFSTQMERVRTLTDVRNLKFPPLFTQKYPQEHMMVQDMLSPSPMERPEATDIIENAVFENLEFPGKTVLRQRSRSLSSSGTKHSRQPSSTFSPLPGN
Summary of the method: (§2)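 ATF4 or CHOP mRNA measured by qRT-PCR in INS-1 cells treated with Tm 0.1 µg/mL ± compound 20 µM or DMSO for the indicated times. Expressed as fold-increase over untreated control; means of 3 replicate wells, representative of 3 independent experiments, SD.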

[7] = molecular target: T1, Eukaryotic translation initiation factor 2-alpha kinase 3 (Rattus norvegicus); assay: Inhibition of PERK pathway in rat INS-1 cells assessed as reduction in tunicamycin induced CHOP mRNA levels at 20 uM after 2 to 24 hrs by qRT-PCR method; type: cell-based; summary of the method: as §2
[8] = molecular target: T1, Eukaryotic translation initiation factor 2-alpha kinase 3 (Rattus norvegicus); assay: Inhibition of PERK pathway in rat INS-1 cells assessed as reduction in tunicamycin induced CHOP protein levels at 20 uM after 2 to 24 hrs by Western blot analysis; type: cell-based; summary of the method: as §1

inhibition [6]: Active
inhibition [7]: Active
inhibition [8]: Active
Compound: COc1ccc(CNc2nc(N3CCCCC3CO)nc3ccccc23)cc1 (racemic)
EC50 (INS1 [1]): 0.56 µM
Activity (INS1 [2]): Active
Activity (INS1 [3]): Active
Activity (INS1 [4]): Active
Activity (INS1 [5]): Active
inhibition (Rattus norvegicus): Active

Reference: ChEMBL document CHEMBL4428057, “Discovery, Synthesis, and Evaluation of 2,4-Diaminoquinazolines as a Novel Class of Pancreatic β-Cell-Protective Agents against Endoplasmic Reticulum (ER) Stress” (J Med Chem, 2016)
